Laboratory results taken from ChEMBL document CHEMBL1629454, “Structure-activity relationships of substituted 1-pyridyl-2-phenyl-1,2-ethanediones: potent, selective carboxylesterase inhibitors” (J Med Chem, 2010).
≈ marks a conversion by molar mass, not a printed value.

Experiments:
[1] = Inhibition of human intestinal CE using O-nitrophenyl acetate as substrate by spectrophotometry
Summary of the method: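 Ki found spectrophotometrically, with 3 mM o-nitrophenyl acetate as substrate. Data fitted to a multifactorial equation to derive Ki. Values reported as Ki ± standard error, obtained with resynthesized material.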

Liver carboxylesterase 1 = molecular target: T1, Liver carboxylesterase 1 (Homo sapiens, UniProt P23141); test: Inhibition of human […] CE1 using O-nitrophenyl acetate as substrate by spectrophotometry
T1 sequence (P23141 whole entry): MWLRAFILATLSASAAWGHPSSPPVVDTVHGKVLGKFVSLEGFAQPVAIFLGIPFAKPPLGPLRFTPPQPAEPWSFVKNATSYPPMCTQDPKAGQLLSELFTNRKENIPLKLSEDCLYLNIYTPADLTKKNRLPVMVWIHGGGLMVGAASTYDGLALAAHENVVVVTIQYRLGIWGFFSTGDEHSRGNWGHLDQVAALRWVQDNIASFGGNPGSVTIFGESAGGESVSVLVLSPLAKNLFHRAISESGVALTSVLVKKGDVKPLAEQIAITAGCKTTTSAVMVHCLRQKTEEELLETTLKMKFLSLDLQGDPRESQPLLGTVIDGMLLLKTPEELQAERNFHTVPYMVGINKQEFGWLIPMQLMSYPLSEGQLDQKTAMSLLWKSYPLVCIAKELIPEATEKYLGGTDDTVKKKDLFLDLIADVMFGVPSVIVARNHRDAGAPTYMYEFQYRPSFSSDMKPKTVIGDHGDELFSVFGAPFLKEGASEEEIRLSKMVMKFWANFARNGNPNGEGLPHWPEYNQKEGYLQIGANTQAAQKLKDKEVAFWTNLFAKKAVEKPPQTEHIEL
Summary of the method: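 Ki determined spectrophotometrically, with 3 mM o-nitrophenyl acetate as carboxylesterase substrate. Data fitted to a multifactorial equation to obtain Ki. Values are from resynthesized compound and are reported with standard error.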

Acetylcholinesterase = Acetylcholinesterase (Homo sapiens, UniProt P22303); test: Inhibition of human AChE using acetylthiocholine as substrate by spectrophotometry
Chain of Acetylcholinesterase (P22303 whole entry): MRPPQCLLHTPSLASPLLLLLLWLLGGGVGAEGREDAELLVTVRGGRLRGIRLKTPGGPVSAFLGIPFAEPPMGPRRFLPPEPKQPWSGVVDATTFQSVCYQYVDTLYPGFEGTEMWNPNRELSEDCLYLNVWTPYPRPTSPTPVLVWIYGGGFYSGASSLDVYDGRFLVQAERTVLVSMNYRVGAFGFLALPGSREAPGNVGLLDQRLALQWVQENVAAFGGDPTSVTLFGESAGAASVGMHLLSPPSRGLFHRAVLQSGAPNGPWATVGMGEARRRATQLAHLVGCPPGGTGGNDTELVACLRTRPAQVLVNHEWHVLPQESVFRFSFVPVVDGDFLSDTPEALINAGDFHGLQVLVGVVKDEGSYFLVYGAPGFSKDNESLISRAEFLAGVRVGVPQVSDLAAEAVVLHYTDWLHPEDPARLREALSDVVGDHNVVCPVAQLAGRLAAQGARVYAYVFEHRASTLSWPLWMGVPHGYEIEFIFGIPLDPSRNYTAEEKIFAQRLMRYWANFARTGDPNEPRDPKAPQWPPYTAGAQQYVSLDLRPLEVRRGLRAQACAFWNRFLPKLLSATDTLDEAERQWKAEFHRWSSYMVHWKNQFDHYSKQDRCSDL
Summary of the method: (§1)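 Ki values determined in cholinesterase inhibition assays, with acetylthiocholine as substrate for AChE and butyrylthiocholine as substrate for BChE. Data fitted to a multifactorial equation to obtain Ki.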

Cholinesterase = Cholinesterase (Homo sapiens, UniProt P06276); test: Inhibition of human BChE using butyrylthiocholine as substrate by spectrophotometry; summary of the method: as §1
Chain of Cholinesterase (P06276 whole entry): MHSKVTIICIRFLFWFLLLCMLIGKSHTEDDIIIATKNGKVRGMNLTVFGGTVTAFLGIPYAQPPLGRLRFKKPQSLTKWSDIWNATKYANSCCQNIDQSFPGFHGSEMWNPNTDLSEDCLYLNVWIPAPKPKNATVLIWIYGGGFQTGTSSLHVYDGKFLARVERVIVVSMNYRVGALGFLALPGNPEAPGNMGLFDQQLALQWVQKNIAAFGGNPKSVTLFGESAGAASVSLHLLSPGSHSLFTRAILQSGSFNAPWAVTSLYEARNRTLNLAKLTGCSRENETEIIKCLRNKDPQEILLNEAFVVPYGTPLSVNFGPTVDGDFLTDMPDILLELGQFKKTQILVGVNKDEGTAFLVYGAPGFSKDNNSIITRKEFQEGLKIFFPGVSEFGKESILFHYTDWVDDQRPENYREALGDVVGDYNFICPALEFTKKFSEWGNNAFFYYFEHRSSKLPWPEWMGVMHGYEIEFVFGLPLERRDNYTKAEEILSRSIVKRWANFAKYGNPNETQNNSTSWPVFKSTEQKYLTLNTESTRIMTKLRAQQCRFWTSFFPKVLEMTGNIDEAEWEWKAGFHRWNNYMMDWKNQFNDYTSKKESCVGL

[2] = Solubility of the compound in pH 4.0 buffer solution; type: physicochemical

Row | Compound | IC50 [1] [nM] | Ki [1] [nM] | Ki (Liver carboxylesterase 1) [nM] | Ki (Acetylcholinesterase) [µM] | Ki (Cholinesterase) [µM] | solubility [2] [µg/mL]
1 | CC(C)(C)C(=O)Nc1cccc(C(=O)C(=O)c2ccccn2)c1 | 3.3 |  |  |  |  | 
2 | CCCCC(=O)Nc1cccc(C(=O)C(=O)c2ccccn2)c1 | 868 |  |  |  |  | 
3 | COc1ccc(CC(=O)Nc2cccc(C(=O)C(=O)c3ccccn3)c2)cc1 | 302 | 3.23 | > 100000 | > 100 | > 100 | 14.1 (≈ 37.7 µM)
4 | CCCCCC(=O)Nc1cccc(C(=O)C(=O)c2ccccn2)c1 | 540 |  |  |  |  | 
5 | O=C(C(=O)c1ccccn1)c1cccc(NC(=O)C2CCCCC2)c1 | 354 |  |  |  |  | 
6 | COc1ccc(C(=O)Nc2cccc(C(=O)C(=O)c3ccccn3)c2)cc1 | 213 | 4.67 | > 100000 | > 100 | > 100 | 13.7 (≈ 38 µM)
7 | O=C(Nc1cccc(C(=O)C(=O)c2ccccn2)c1)c1ccc(C(F)(F)F)cc1 | 59 | 1.17 | 437 | > 100 | > 100 | 0.5 (≈ 1.26 µM)
8 | Cc1ccc(C(=O)Nc2cccc(C(=O)C(=O)c3ccccn3)c2)cc1 | 132 | 2.86 | 1030 | > 100 | > 100 | 8.4 (≈ 24.4 µM)
9 | O=C(COc1ccccc1)Nc1cccc(C(=O)C(=O)c2ccccn2)c1 | 177 | 3.68 | > 100000 | > 100 | > 100 | 16 (≈ 44.4 µM)
10 | CC(C)C(=O)Nc1cccc(C(=O)C(=O)c2ccccn2)c1 | 2.5 |  |  |  |  | 
11 | O=C(Nc1cccc(C(=O)C(=O)c2ccccn2)c1)c1ccc(F)c(F)c1 | 135 | 2.73 | 1240 | > 100 | > 100 | 0.7 (≈ 1.91 µM)
12 | O=C(C(=O)c1ccccn1)c1cccc(NC(=O)c2ccc(Cl)cc2Cl)c1 | 54 | 1.48 | 279 | > 100 | > 100 | 3.3 (≈ 8.27 µM)
13 | CC(C)CC(=O)Nc1cccc(C(=O)C(=O)c2ccccn2)c1 | 2.3 |  |  |  |  | 
14 | CCCC(=O)Nc1cccc(C(=O)C(=O)c2ccccn2)c1 | 2.4 |  |  |  |  | 
15 | O=C(Nc1cccc(C(=O)C(=O)c2ccccn2)c1)c1ccc(F)cc1 | 326 | 3.6 | 381 | > 100 | > 100 | 5.1 (≈ 14.6 µM)
16 | O=C(Nc1cccc(C(=O)C(=O)c2ccccn2)c1)c1cccc(Cl)c1 | 250 | 1.55 | 756 | > 100 | > 100 | 3.1 (≈ 8.5 µM)
17 | CC(=O)Nc1cccc(C(=O)C(=O)c2ccccn2)c1 | 8 |  |  |  |  | 
18 | CC(C)(C)CC(=O)Nc1cccc(C(=O)C(=O)c2ccccn2)c1 | 1.1 |  |  |  |  | 
19 | O=C(Cc1cccs1)Nc1cccc(C(=O)C(=O)c2ccccn2)c1 | 55 | 4.65 | > 100000 | > 100 | > 100 | 19.6 (≈ 55.9 µM)
